# Hits are enriched below; roughly 1.6% of the tested compounds scored in any of these assays.
# MBD2 inh – inhibitors of human MBD2 binding to methylated oligonucleotide; Q9UBB5; 0.31% of 370,000 active; TR-FRET; inhibition, % at 4.4 µM; AID 686964; in the data active = inhibition above about 13%
# TDP2 inh – blocks human TDP2 phosphodiesterase activity; inhibition, % at 12.8 µM; recombinant TDP2, T5PNP hydrolysis, p-nitrophenol absorbance 415 nm; 0.34% of 370,000 active; O95551;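 active = inhibition above the mean of all tested compounds plus 3 SD, set per campaign, cut at about 25% in these data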;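 also: 0% = DMSO with enzyme and 100% = buffer with substrate but no TDP2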
#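 Test system: Human TDP2 enzyme | Reagent: 5 mM T5PNP | Compound dosing: 12.8 µM single point, 1% DMSO | Incubation: Enzyme reaction with compound for 2 h at 37 °C | Technique: p-Nitrophenol epi absorbance | Read-out: % inhibition relative to enzyme-containing and enzyme-free wells | Benchmarks: High control without enzyme, low control DMSO plus TDP2 | Replicates: Singlicate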
# UHRF1 binding – human UHRF1 methylated DNA binding inhibitors | inhibition, % at 4.4 µM | UHRF1 binding to methylated oligo, TR-FRET | 0.75% of 370,000 active | Q96T88; in the data active = inhibition above about 21%;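 also: UHRF1 SRA domain binding a hemimethylated CpG hairpin DNA probe; 0% = median of test compound wells and 100% = reference inhibitor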
# Target sequence (Q96T88 whole entry, looked up, the tested form may be a part): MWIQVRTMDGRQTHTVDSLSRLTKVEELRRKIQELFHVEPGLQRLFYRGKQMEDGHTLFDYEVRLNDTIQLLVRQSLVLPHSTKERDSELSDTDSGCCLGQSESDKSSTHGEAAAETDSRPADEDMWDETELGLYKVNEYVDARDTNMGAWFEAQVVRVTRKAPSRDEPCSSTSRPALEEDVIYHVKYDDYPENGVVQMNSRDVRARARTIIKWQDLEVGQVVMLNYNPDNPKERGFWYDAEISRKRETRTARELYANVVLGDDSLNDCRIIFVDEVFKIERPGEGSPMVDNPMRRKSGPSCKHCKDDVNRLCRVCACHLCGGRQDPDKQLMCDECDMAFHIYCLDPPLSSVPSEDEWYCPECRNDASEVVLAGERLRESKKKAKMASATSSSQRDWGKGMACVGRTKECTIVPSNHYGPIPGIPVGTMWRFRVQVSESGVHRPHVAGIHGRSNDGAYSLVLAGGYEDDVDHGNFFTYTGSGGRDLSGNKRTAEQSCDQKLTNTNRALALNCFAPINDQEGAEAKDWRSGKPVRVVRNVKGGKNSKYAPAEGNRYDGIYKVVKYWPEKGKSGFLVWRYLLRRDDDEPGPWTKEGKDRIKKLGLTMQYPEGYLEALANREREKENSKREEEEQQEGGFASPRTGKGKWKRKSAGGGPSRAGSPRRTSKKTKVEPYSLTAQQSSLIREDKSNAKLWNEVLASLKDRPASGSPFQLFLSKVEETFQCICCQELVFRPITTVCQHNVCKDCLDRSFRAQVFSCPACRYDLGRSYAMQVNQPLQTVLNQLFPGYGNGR
# LEDGF integ inh – blocks HIV-1 LEDGF/p75-dependent DNA integration; TR-FRET IN-LEDGF/p75 DNA integration, Eu/Cy5; inhibition, % at 3.7 µM; 0.64% of 370,000 active; AID 743269;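 active = inhibition above the screen-wide mean plus 3 SD, cut at about 13% in these data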;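 also: signal is the Cy5 over europium emission ratio at 671 and 618 nm; 0% = plate median of compound wells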
# IN multimer act – activates HIV-1 integrase multimerization in LEDGF counter-screen; shares compounds with LEDGF integ inh; TR-FRET HIV-1 integrase multimerization, biochemical; activation, % at 7.7 µM; 17% of 2,000 active; in the data active = activation above about 8.9%
# TRFRET interf – counter-screen for LEDGF/p75 integration inhibitors: TR-FRET optical interference. TR-FRET optical interference counterscreen, HIV-1 IN multimerization. 2,000 tested, under 10 active. inhibition, % at 7.7 µM. shares compounds with LEDGF integ inh;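 active = inhibition above the mean over all tested compounds plus 3 SD, which no compound reached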;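 also: 0% = integrase with antibodies and DMSO and 100% = antibodies without integrase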
# LEDGF integ conf – LEDGF/p75-dependent HIV-1 integration inhibition, confirmation; shares compounds with LEDGF integ inh; TR-FRET LEDGF/p75-dependent HIV-1 integration, biochemical; inhibition, % at 3.7 µM; 36% of 2,000 active; AID 1053136; in the data active = inhibition above about 14%
# * marks the source's active call; other numbers are inactive results; / = no result given.
SMILES,MBD2 inh,TDP2 inh,UHRF1 binding,LEDGF integ inh,IN multimer act,TRFRET interf,LEDGF integ conf
COc1ccc(N(C(C)C(=O)N/N=C/c2ccc(OC(C)C)cc2)S(C)(=O)=O)cc1 (configuration not stated),-6,2,-2,2,/,/,/
CCOC(=O)C1=C(COC(=O)COc2ccc(C(C)=O)cc2)NC(=O)NC1C (configuration not stated),-4,-9,0,-5,/,/,/
CC1C/C(=C/c2cccs2)C(=O)/C(=C/c2cccs2)C1 (configuration not stated),2,-17,28*,29*,0,2,5
C[C@@H](CN1C(=O)C(=O)NC[C@@H]1Cc1ccc(O)cc1)NC(=O)Cc1ccccc1,4,-9,1,1,/,/,/
O=C(Nc1ccccc1-c1ccccc1)c1ccco1,-6,-6,-3,-1,/,/,/
Cc1nc(Cl)c(C(=O)NCc2ccccc2)c(C)c1[N+](=O)[O-],1,-12,-1,20*,0,1,0
Cc1cc(-c2csc(NC(=O)C3=COCCO3)n2)c(C)n1C,-4,18,0,43*,7,-37,47*
CC(=O)Nc1ccc(S(=O)(=O)/N=C2/NC(=O)/C(=C\c3ccco3)S2)cc1,4,13,31*,23*,6,-20,6
O=C(NCCc1ccccc1F)c1ccc2c(c1)ncn2C1CCCCC1,-1,-3,0,-5,/,/,/
CCN(C[C@H]1N[C@@](C)(C(=O)OC)[C@H]2C(=O)N(C)C(=O)[C@@H]12)S(=O)(=O)c1ccc(C)cc1,-7,-7,-1,34*,-3,12,-1
CC(=O)c1ccc(NC(=S)NC(=O)Cc2ccc(Cl)cc2)cc1,0,4,4,15*,8,-28,-3
CCN(CC)c1cc(-c2ccccc2)ncn1,2,-8,4,-7,/,/,/
CCOC(=O)c1cc2c(nc1NC(=S)Nc1ccccc1)CC(C)(C)OC2,0,8,1,18*,2,-8,3
Cc1ccc(NCc2ccccc2F)cc1,0,-1,-1,0,/,/,/
CCN(CC)C(=O)C1=C(C)N(Cc2ccc(C(C)(C)C)cc2)C(=O)C(CC(=O)NC(c2ccccc2)c2ccccc2)C1 (configuration not stated),-3,-11,1,70*,1,-5,-10
Nc1ccccc1C(O)(Cc1ccccc1)c1ccccc1 (configuration not stated),2,4,2,87*,0,1,-3
Cc1ccc(-c2cc(-c3ccccc3)c3c(N)c(S(C)(=O)=O)sc3n2)cc1,-4,-14,3,8,/,/,/
C=CCSC1=N/C(=C\c2cc(OCC)c(OC(C)=O)c([N+](=O)[O-])c2)C(=O)S1,-2,-18,19,32*,1,-3,3
COC(=O)C1=C(C)N(C)C(=NCc2cc(OC)c(OC)c(OC)c2)NC1c1cccc(Cl)c1 (configuration not stated),-9,9,-2,1,/,/,/
CN1CCC/C1=C/C=C1\SC(=S)NC1=O,-12,6,-16,18*,17*,-61,-2
Cc1ccsc1/C=C/C1=Cc2c(sc(NC(=O)CSc3n[nH]c(N)n3)c2C#N)C(C)(C)C1,-6,0,8,18*,0,1,39*
Cc1ccccc1-c1ccc2c(c1)[C@@H]1C[C@H]3[C@@H](CN1CC2)[C@H](C)OC(c1ccccc1)N3C (some centres not stated),-3,-4,-1,1,/,/,/
Cc1ccc(C(=O)N(C)[C@H]2C[C@H]3c4[nH]c5c(-c6ccccc6)cccc5c4CCN3C(=O)[C@H]2[C@H](C)O)cc1,-6,-16,1,3,/,/,/
CC(C)C[C@@H](CNCC(=O)[C@H](CC(C)C)NC(=O)c1[nH]cnc1C(=O)N[C@@H](C)CN)NC(=O)c1nc[nH]c1C(=O)N[C@@H](Cc1ccccc1)C(=O)O,-2,3,1,1,/,/,/
N#CCC[C@H]1CC[C@]2(CCCN(Cc3cccc4ccccc34)C2)O1,-2,5,-2,-1,/,/,/
SMILES,MBD2 inh,TDP2 inh,UHRF1 binding,LEDGF integ inh,IN multimer act,TRFRET interf,LEDGF integ conf
COc1ccc(N(C(C)C(=O)N/N=C/c2cccnc2)S(C)(=O)=O)cc1 (configuration not stated),1,9,1,35*,0,-1,2
COC(=O)[C@]12C[C@H](CC(=O)NCCCCc3ccccc3)C(=O)N(Cc3ccc4c(c3)OCO4)C1=C[C@H](COCc1ccccc1)O[C@@H]2C,3,3,-1,1,/,/,/
COc1ccccc1NC(=O)Cc1nnc(SCC(=O)Nc2ccc(F)cc2F)n1C,-5,6,1,-1,/,/,/
Cc1ccccc1N1CCN(CCCCN2C(=O)C3CCCN3C2=O)CC1 (configuration not stated),0,-1,-5,-1,/,/,/
C[C@@H]1ON(C)[C@H]2C[C@H]3c4[nH]c5c(-c6ccccc6F)cccc5c4CCN3C[C@@H]12,-2,-2,-1,-6,/,/,/
Cc1ccc(CN2CCCCC(NC(=O)c3ccccc3)C2=O)cc1 (configuration not stated),2,6,0,-1,/,/,/
C(=N\NC1=Nc2cccc3cccc1c23)/c1ccccc1,0,-1,1,19*,0,-1,-7
CN(C)S(=O)(=O)N1CCC(CO)(Cc2cccc(C(F)(F)F)c2)CC1,-3,-18,-2,32*,1,-3,-6
COc1ccc(-n2c(SCC(=O)Nc3ccccc3)nc(O)cc2=O)cc1,6,0,0,53*,0,-1,-3
CCOc1ccc(NC(=S)N2CCC(C(=O)c3ccc(F)cc3)CC2)cc1,4,7,0,2,/,/,/
COc1cc(C)cc(C(=O)O)c1C1=C(O)c2cccc(O)c2C(=O)C1=O,-2,-12,23*,18*,13*,-65,19*
CC1Cc2ccccc2N1C(=O)c1ccc(F)c(S(=O)(=O)N2CCOCC2)c1 (configuration not stated),-2,-3,0,26*,2,-6,4
Cn1c(N)c(C(=O)COC(=O)c2cc(-c3ccco3)nc3ccccc23)c(=O)n(C)c1=O,10,-1,19,29*,22*,-78,62*
CCCCOCCCNC(=O)C[C@H]1C[C@@]2(C(=O)OC)C(=C[C@H](C(C)(C)C)O[C@@H]2C)N(Cc2ccccc2)C1=O,3,-6,2,-3,/,/,/
O=C(c1ccco1)N1CCC(Oc2cccnc2)CC1,-6,7,-1,3,/,/,/
CNc1ccc(Br)cc(C(=O)/C=C/c2ccc3c(c2)OCO3)c1=O,2,0,2,19*,7,-25,36*
Cc1ccc(OCCCCN2CCCCC2)cc1,-6,-11,-2,0,/,/,/
O=C(Nc1cccc(C2=NCCN2)c1)Nc1cccc(C2=NCCN2)c1,0,1,8,18*,-3,12,18*
Cc1ccc(/C=C/S(=O)(=O)NCC(=O)OCC(=O)Nc2ccc(C(=O)N(C)C)cc2)cc1,0,-1,-2,2,/,/,/
O=C(Nc1ccc(C(=O)O)cc1)/C(=C\c1ccco1)NC(=O)c1ccc(Br)cc1,5,16,10,14*,0,2,2
